Data from PMC7717452 (Journal of Enzyme Inhibition and Medicinal Chemistry, 2020).
Several values for one entry are separate records, joined by “and”; a condition that tells them apart may be missing. Equal values may be shown once. Read-outs that look alike come from different tables or passages of the source.

Tests used:
[1] = target: T1, LiTryS (Leishmania infantum trypanothione synthetase) (Leishmania infantum, UniProt A4I2Z3); assay: TryS activity end-point assay; format: biochemical; conditions: for IC50: ± 2σ, ∼30 assumed for 50 ± 5% inhibition at 30 µM; for % TryS inhibition at 30 µM, LiTryS: NA = not active (enzyme activity > 95%)
T1 sequence (A4I2Z3 1-652): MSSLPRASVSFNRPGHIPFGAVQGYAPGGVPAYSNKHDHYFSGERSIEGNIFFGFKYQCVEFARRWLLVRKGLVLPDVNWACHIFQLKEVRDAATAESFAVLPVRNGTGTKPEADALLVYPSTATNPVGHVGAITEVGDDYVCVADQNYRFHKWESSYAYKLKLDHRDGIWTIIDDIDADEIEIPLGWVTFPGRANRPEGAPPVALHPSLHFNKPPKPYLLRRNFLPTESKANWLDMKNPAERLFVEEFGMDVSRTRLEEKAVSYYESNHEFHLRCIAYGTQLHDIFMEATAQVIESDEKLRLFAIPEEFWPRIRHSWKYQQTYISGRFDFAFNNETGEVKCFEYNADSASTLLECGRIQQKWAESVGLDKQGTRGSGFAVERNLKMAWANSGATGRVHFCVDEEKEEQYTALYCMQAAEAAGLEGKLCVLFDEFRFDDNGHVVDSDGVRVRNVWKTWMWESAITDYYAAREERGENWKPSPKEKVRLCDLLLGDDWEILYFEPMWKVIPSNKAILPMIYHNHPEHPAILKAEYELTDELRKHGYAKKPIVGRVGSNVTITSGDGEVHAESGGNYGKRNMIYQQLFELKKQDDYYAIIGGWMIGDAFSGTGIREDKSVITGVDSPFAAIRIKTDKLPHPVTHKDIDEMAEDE
Outline: (§1)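 Recombinant TryS end-point assay in 100 mM HEPES pH 7.4 with 5 mM DTT, 10 mM MgSO4 and 0.5 mM EDTA. ATP was 150 µM and spermidine 2 mM. GSH was 0.25 mM for LiTryS, 0.05 mM for TbTryS and 0.57 mM for TcTryS. Enzyme started the reaction and BIOMOL Green stopped it after 15 min. A650 was read after 20 min at room temperature. Values were corrected with no-enzyme blanks and for compound interference with phosphate. At least quadruplicates; IC50 is given ± 2σn-1.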

[2] = tested on: Mouse macrophages from the cell line J774; assay: Cytotoxicity assay; format: cell-based; conditions: 24 h, non-infected J774; for CC50: read-out: CC50, macrophages
Outline: (§2)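 J774 mouse macrophages were grown in DMEM with 10% FBS and penicillin/streptomycin at 37 °C in humidified 5% CO2. Cells were seeded at 6 × 10^4 cells/mL and exposed the next day for 24 h to test compound at 100 to 0.001 µM (200 µM for one compound). The WST-1 signal was read at A450. % cytotoxicity was calculated against DMSO-treated and untreated cells, and CC50 is given ± σn–1.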

[3] = tested on: L. braziliensis amastigotes; assay: Macrophage infection assay, L. braziliensis amastigotes; format: cell-based, Leishmania braziliensis; conditions: for activity at 10 µM: Leishmania braziliensis, Macrophage, read-out: % infection by L. braziliensis at 10 µM; for SI, L. braziliensis amastigotes: selectivity index, macrophage CC50 and amastigote EC50
Outline: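 J774 macrophages were plated on coverslips at 1 × 10^5 cells/mL in DMEM with 1% FBS. They were infected with stationary-phase L. braziliensis promastigotes (MHOM/BR/01/BA788; 1:20) for 2 h at room temperature, then 22 h at 35 °C. After washing, cells got test compound (5 or 10 µM, or 10–0.01 µM) in 1% DMSO for 24 h at 37 °C and 5% CO2. Cells were EtOH-fixed and DAPI-stained, and 100–200 macrophages were imaged. % infected cells is relative to DMSO.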

[4] = Cytotoxicity assay; format: cell-based, mouse; conditions: mouse, J774 macrophages (ATCC TIB67), non-infected
Outline: as §2

[5] = target: T2, TbTryS (Trypanosoma brucei brucei, UniProt Q8IEX1); assay: TryS activity end-point assay; format: biochemical; conditions: IC50 value, TbTryS, ± 2σ; ~30 assumed for 50 ± 5% inhibition at 30 µM
T2 sequence (Q8IEX1 1-627): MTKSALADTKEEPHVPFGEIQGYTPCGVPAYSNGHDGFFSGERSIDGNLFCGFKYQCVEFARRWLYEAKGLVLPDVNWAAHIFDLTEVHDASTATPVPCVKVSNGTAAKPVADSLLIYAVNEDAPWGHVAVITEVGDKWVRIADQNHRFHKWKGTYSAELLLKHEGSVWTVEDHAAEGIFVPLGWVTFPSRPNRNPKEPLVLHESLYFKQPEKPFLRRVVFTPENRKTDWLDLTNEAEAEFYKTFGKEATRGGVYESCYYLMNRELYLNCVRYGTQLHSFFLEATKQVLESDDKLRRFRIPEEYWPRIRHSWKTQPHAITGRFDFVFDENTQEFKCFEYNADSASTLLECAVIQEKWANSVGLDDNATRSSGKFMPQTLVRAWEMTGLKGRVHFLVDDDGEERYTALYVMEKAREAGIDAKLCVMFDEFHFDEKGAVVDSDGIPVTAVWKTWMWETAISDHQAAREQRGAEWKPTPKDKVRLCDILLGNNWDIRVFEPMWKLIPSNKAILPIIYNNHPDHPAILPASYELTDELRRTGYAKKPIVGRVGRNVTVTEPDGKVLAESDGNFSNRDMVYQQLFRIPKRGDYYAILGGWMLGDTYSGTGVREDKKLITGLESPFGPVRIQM
Outline: as §1

[6] = 24 h, relative to infected non-treated macrophages

Compound: O=C1Cc2c([nH]c3ccc(Br)cc23)-c2ccc(Cl)cc2N1CCO [Compound 2]
- IC50 ([1]; read-out: IC50 value, LiTryS): ~30 µM

Compound: O=C(O)CN1C(=O)Cc2c([nH]c3ccc(Br)cc23)-c2ccc(Cl)cc21 [Compound 3]
- % TryS inhibition at 30 µM, LiTryS [1]: inactive

Compound: COC(=O)CN1C(=O)Cc2c([nH]c3ccc(Br)cc23)-c2ccc(Cl)cc21 [Compound 4]
- IC50 ([1]; IC50 value, LiTryS): 3 ± 0.7 µM

Compound: CCOC(=O)CN1C(=O)Cc2c([nH]c3ccc(Br)cc23)-c2ccc(Cl)cc21 [Compound 5]
- % TryS inhibition at 30 µM, LiTryS [1]: 36.2 ± 3.6%

Compound: CC(C)(C)OC(=O)CN1C(=O)Cc2c([nH]c3ccc(Br)cc23)-c2ccc(Cl)cc21 [Compound 6]
- % cytotoxicity at 100 µM, macrophages ([2]; 100 µM): 64 ± 0%
- % infection by L. braziliensis at 10 µM ([3]; 10 µM, 24 h, relative to infected non-treated macrophages): 89 ± 13%
- IC50 ([1]; read-out: IC50 value, LiTryS): 2.4 ± 0.3 µM

Compound: NC(=O)CN1C(=O)Cc2c([nH]c3ccc(Br)cc23)-c2ccc(Cl)cc21 [Compound 7]
- IC50 ([1]; IC50 value, LiTryS): 5.1 ± 0.5 µM

Compound: NNC(=O)CN1C(=O)Cc2c([nH]c3ccc(Br)cc23)-c2ccc(Cl)cc21 [Compound 8]
- IC50 ([1]; IC50 value, LiTryS): 4 ± 0.5 µM

Compound: CNC(=O)CN1C(=O)Cc2c([nH]c3ccc(Br)cc23)-c2ccc(Cl)cc21 [Compound 9]
- cytotoxicity at 24 h, 100 µM [4]: 93 ± 4%
- activity at 10 µM ([3]; 24 h): 107 ± 2%
- IC50 ([1]; IC50 value, LiTryS): 0.8 ± 0.1 µM

Compound: CN(C)C(=O)CN1C(=O)Cc2c([nH]c3ccc(Br)cc23)-c2ccc(Cl)cc21 [Compound 10]
- cytotoxicity at 24 h, 100 µM [4]: 21 ± 1%
- % infection by L. braziliensis at 5 µM [3, 6]: 72 ± 4 at 5 µM %
- IC50 ([1]; IC50 value, LiTryS): 0.5 µM

Compound: CCNC(=O)CN1C(=O)Cc2c([nH]c3ccc(Br)cc23)-c2ccc(Cl)cc21 [Compound 11]
- IC50 ([1]; IC50 value, LiTryS): 1.5 ± 0.2 µM

Compound: CCN(CC)C(=O)CN1C(=O)Cc2c([nH]c3ccc(Br)cc23)-c2ccc(Cl)cc21 [Compound 12]
- IC50 [5]: ~30 µM
- cytotoxicity at 24 h, 100 µM [4]: 24 ± 8%
- activity at 10 µM ([3]; 24 h): 82 ± 14%
- IC50 ([1]; IC50 value, LiTryS): 0.5 ± 0.1 µM

Compound: O=C(CN1C(=O)Cc2c([nH]c3ccc(Br)cc23)-c2ccc(Cl)cc21)NCCO [Compound 13]
- IC50 ([1]; IC50 value, LiTryS): 2.3 ± 0.3 µM

Compound: O=C(CN1C(=O)Cc2c([nH]c3ccc(Br)cc23)-c2ccc(Cl)cc21)NC(CO)(CO)CO [Compound 14]
- IC50 ([1]; IC50 value, LiTryS): 5.2 ± 0.4 µM

Compound: CC(C)(C)NC(=O)CN1C(=O)Cc2c([nH]c3ccc(Br)cc23)-c2ccc(Cl)cc21 [Compound 15]
- cytotoxicity at 24 h, 100 µM [4]: 48 ± 8%
- activity at 10 µM ([3]; 24 h): 104 ± 1%
- IC50 ([1]; IC50 value, LiTryS): 2.3 ± 0.4 µM

Compound: O=C(CN1C(=O)Cc2c([nH]c3ccc(Br)cc23)-c2ccc(Cl)cc21)NC1=NCCS1 [Compound 17]
- IC50 ([1]; IC50 value, LiTryS): ~30 µM

Compound: O=C(CN1C(=O)Cc2c([nH]c3ccc(Br)cc23)-c2ccc(Cl)cc21)Nc1ncco1 [Compound 18]
- IC50 ([1]; read-out: IC50 value, LiTryS): 20.1 ± 1.5 µM

Compound: O=C(CN1C(=O)Cc2c([nH]c3ccc(Br)cc23)-c2ccc(Cl)cc21)Nc1ccccc1 [Compound 19]
- IC50 [5]: 30 µM
- IC50 ([1]; IC50 value, LiTryS): ~30 µM

Compound: CC(C)(C)OC(=O)N1CCN(C(=O)CN2C(=O)Cc3c([nH]c4ccc(Br)cc34)-c3ccc(Cl)cc32)CC1 [Compound 22]
- IC50 ([1]; IC50 value, LiTryS): 30 µM and ~30 µM

Compound: O=C(CN1C(=O)Cc2c([nH]c3ccc(Br)cc23)-c2ccc(Cl)cc21)N1CCN(c2ncccn2)CC1 [Compound 23]
- IC50 ([1]; IC50 value, LiTryS): 12.5 ± 0.2 µM

Compound: O=C(CN1C(=O)Cc2c([nH]c3ccc(Br)cc23)-c2ccc(Cl)cc21)N1CCCCC1 [Compound 24, 9-Bromo-3-chloro-5-[2-oxo-2-(piperidin-1-yl)ethyl]-7,12-dihydrobenzo[2,3]azepino-[4,5-b]indol-6(5H)-one]
- % TryS inhibition at 30 µM, LiTryS [1]: 38.6 ± 1.3%

Compound: O=C(CN1C(=O)Cc2c([nH]c3ccc(Br)cc23)-c2ccc(Cl)cc21)N1CCCC1 [Compound 25]
- cytotoxicity at 24 h, 100 µM [4]: 69%
- activity at 10 µM ([3]; 24 h): 68 ± 8%
- IC50 ([1]; IC50 value, LiTryS): 0.5 ± 0.2 µM

Compound: O=C(CN1C(=O)Cc2c([nH]c3ccc(Br)cc23)-c2ccc(Cl)cc21)N1CCOCC1 [Compound 26]
- CC50 [2]: 10.2 ± 0.2 µM
- activity at 10 µM ([3]; 24 h): 29 ± 3%
- SI, L. braziliensis amastigotes [3]: 6
- IC50 ([1]; IC50 value, LiTryS): 2.8 ± 0.7 µM

Compound: NCCNC(=O)CN1C(=O)Cc2c([nH]c3ccc(Br)cc23)-c2ccc(Cl)cc21 [Compound 27]
- cytotoxicity at 24 h, 100 µM [4]: 36 ± 1%
- activity at 10 µM ([3]; 24 h): 68 ± 1%

Compound: CCN(CC)CCNC(=O)CN1C(=O)Cc2c([nH]c3ccc(Br)cc23)-c2ccc(Cl)cc21 [Compound 28]
- CC50 [2]: 6 ± 1 µM
- % infection by L. braziliensis at 5 µM [3, 6]: 38 ± 1 at 5 µM %
- SI, L. braziliensis amastigotes [3]: 2
- IC50 ([1]; IC50 value, LiTryS): 0.5 ± 0.1 µM

Compound: CC(C)(C)OC(=O)NCCNC(=O)CN1C(=O)Cc2c([nH]c3ccc(Br)cc23)-c2ccc(Cl)cc21 [Compound 29]
- % TryS inhibition at 30 µM, LiTryS [1]: 36.7 ± 5.9%

Compound: O=C(CN1C(=O)Cc2c([nH]c3ccc(Br)cc23)-c2ccc(Cl)cc21)NCCN1CCOCC1 [Compound 30]
- IC50 ([1]; IC50 value, LiTryS): 3.3 ± 0.1 µM

Compound: O=C(CN1C(=O)Cc2c([nH]c3ccc(Br)cc23)-c2ccc(Cl)cc21)NCCN1CCCCC1 [Compound 31]
- CC50 [2]: 9 ± 1 µM
- % infection by L. braziliensis at 5 µM [3, 6]: 49 ± 3 at 5 µM %
- SI, L. braziliensis amastigotes [3]: 2
- IC50 ([1]; IC50 value, LiTryS): 0.8 ± 0.1 µM

Compound: O=C(CN1C(=O)Cc2c([nH]c3ccc(Br)cc23)-c2ccc(Cl)cc21)NCCN1CCNCC1 [Compound 32]
- cytotoxicity at 24 h, 100 µM [4]: 24 ± 3%
- activity at 10 µM ([3]; 24 h): 139 ± 2%
- IC50 ([1]; IC50 value, LiTryS): 0.6 ± 0.1 µM

Compound: CN1CCN(CCNC(=O)CN2C(=O)Cc3c([nH]c4ccc(Br)cc34)-c3ccc(Cl)cc32)CC1 [Compound 33]
- IC50 ([1]; IC50 value, LiTryS): 1.1 ± 0.3 µM

Compound: NCCCCNC(=O)CN1C(=O)Cc2c([nH]c3ccc(Br)cc23)-c2ccc(Cl)cc21 [Compound 35]
- cytotoxicity at 24 h, 100 µM [4]: 0%
- activity at 10 µM ([3]; 24 h): 116 ± 3%
- IC50 ([1]; IC50 value, LiTryS): 0.4 ± 0.1 µM
